Data set [1] is described as follows: folding enthalpy; higher = less favourable; fluorescence melt of hairpins on a sequencing array, two-state fit. To be noted: sodium 0.088 M. The method in brief: (§1)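 To match UV melts, fitted temperatures were raised by 9.35 °C. These fits were bootstrapped two-state models that gave melting temperature and folding enthalpy, combined by inverse variance over four replicates. The input was normalised Cy3 fluorescence of library hairpins with annealed Cy3 and quencher oligos on a sequenced MiSeq flow cell, imaged in 50 mM Na-HEPES pH 8.0, 25 mM NaCl in 2.5 °C steps up to 60 °C.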

A short description of data set [2]: melting temperature; fluorescence melt of hairpins on a sequencing array, two-state fit, raised by 9.35 °C to match UV melts. As to conditions: sodium 0.088 M. The method, boiled down:
as §1

This is an account of results in the array DNA melting data of Ke et al. (doi:10.1101/2024.01.08.574731).

Consider GGAATCGGAAACGGTTTC (.((.((....)).)).), for which the folding enthalpy in data set [1] was -26.3 kcal/mol. Besides, the Tm in data set [2] is 32.4 °C.

GGAATGCGAAAGCACTCC (((.(((....))).))): the folding enthalpy in data set [1] was -23.6 kcal/mol. Further, the Tm in data set [2] was 48.3 °C.

In the case of GGAATGGAAACATTCC ((((((....)))))), in data set [1], the folding enthalpy was -44.9 kcal/mol. In addition, in data set [2], the Tm is 53.1 °C.

On to GGAATGGGAAACCATTTC (.(((((....))))).), for which the folding enthalpy in data set [1] was -34.4 kcal/mol. In addition, the Tm in data set [2] amounted to 42.2 °C.

GGAATTGGAAACGATTCC (((((.(....).))))): the folding enthalpy in data set [1] was -34.4 kcal/mol. In addition, in data set [2], the Tm amounted to 45.6 °C.

Consider GGACAAGGAAACCTGTCC (((((.(....).))))), for which the folding enthalpy in data set [1] was -31.4 kcal/mol. The Tm in data set [2] amounted to 47.2 °C.

Regarding GGACACCGAAAGGTCTCC (((.(((....))).))), the folding enthalpy in data set [1] is -23.8 kcal/mol. Besides, the Tm in data set [2] was 40 °C.

For the sequence GGACACCGAAAGGTTCC (((.(((....)))))), the folding enthalpy in data set [1] was -25.6 kcal/mol. Besides, the Tm in data set [2] worked out at 48.6 °C.

For the sequence GGACACGAAAGTGAATCC ((((((....)))..))), the folding enthalpy in data set [1] is -15.9 kcal/mol. For the same sequence, the Tm in data set [2] is 32.9 °C.

On to GGACACGAAAGTGGGTCC ((((((....)))..))), for which the folding enthalpy in data set [1] is -19.9 kcal/mol. Besides, the Tm in data set [2] came out at 48.7 °C.

As for GGACACGGAAACATGTCC (((((.(....).))))), the folding enthalpy in data set [1] is -33 kcal/mol. The Tm in data set [2] turned out to be 44 °C.

Regarding GGACACGGAAACGTGCCC ((.((((....)))).)), the folding enthalpy in data set [1] was -27.9 kcal/mol. The Tm in data set [2] stood at 54.5 °C.

Take GGACAGCGAAAGCTCTCC (((.(((....))).))): the folding enthalpy in data set [1] was -18.3 kcal/mol. The Tm in data set [2] came out at 38.4 °C.

Consider GGACAGGGAAACCTGCCC ((.((((....)))).)), for which the folding enthalpy in data set [1] is -22.3 kcal/mol. In data set [2], the Tm is 48.2 °C.

For the sequence GGACATGAAAATGTCC ((((((....)))))), in data set [1], the folding enthalpy is -34.7 kcal/mol. Besides, the Tm in data set [2] came to 61.7 °C.

In the case of GGACATGGAAACATGCCC ((.((((....)))).)), in data set [1], the folding enthalpy was -23.4 kcal/mol. Further, the Tm in data set [2] turned out to be 47.4 °C.

In the case of GGACCACCGAAAGGTTCC (((..(((....)))))), the folding enthalpy in data set [1] is -11.2 kcal/mol. In addition, in data set [2], the Tm amounted to 29.6 °C.

GGACCAGCGAAAGCTTCC (((..(((....)))))): in data set [1], the folding enthalpy was -10.3 kcal/mol. In addition, in data set [2], the Tm was determined as 25.2 °C.

For the sequence GGACCAGGAAACTGATCC (((.(((....))).))), the folding enthalpy in data set [1] was -34.2 kcal/mol. In data set [2], the Tm was 40.3 °C.

GGACCCACGAAAGTGTCC (((..(((....)))))): the folding enthalpy in data set [1] was -14.4 kcal/mol. For the same sequence, the Tm in data set [2] was determined as 36.4 °C.

As for GGACCCCGAAAGGGATCC (((.(((....))).))), the folding enthalpy in data set [1] was -26.9 kcal/mol. Moreover, the Tm in data set [2] is 55.3 °C.

For the sequence GGACCCGCGAAAGCGTCC (((..(((....)))))), in data set [1], the folding enthalpy was -12.4 kcal/mol. Besides, the Tm in data set [2] came out at 36.7 °C.

For GGACCGCGAAAGCGATCC (((.(((....))).))), the folding enthalpy in data set [1] is -27.9 kcal/mol. The Tm in data set [2] was 59 °C.

On to GGACCGGCGAAAGCCTCC (((..(((....)))))), for which the folding enthalpy in data set [1] is -10.2 kcal/mol. In data set [2], the Tm came out at 27.5 °C.

For the sequence GGACCGGGAAACCAGTCC ((((.((....)).)))), in data set [1], the folding enthalpy was -23.4 kcal/mol. The Tm in data set [2] was determined as 47.3 °C.

With GGACCGGGAAACCGGTTC (.(((((....))))).), in data set [1], the folding enthalpy is -22.3 kcal/mol. Besides, in data set [2], the Tm came out at 59 °C.

Regarding GGACCGGGAAACTGGTCC (((((.(....).))))), the folding enthalpy in data set [1] was -44.9 kcal/mol. For the same sequence, in data set [2], the Tm came to 58.2 °C.

In the case of GGACCTCGAAAGAGTTCC (((.(((....))).))), the folding enthalpy in data set [1] was -27.2 kcal/mol. For the same sequence, the Tm in data set [2] turned out to be 45 °C.

In the case of GGACCTGGAAACAAGTCC ((((.((....)).)))), in data set [1], the folding enthalpy was -23.5 kcal/mol. Moreover, the Tm in data set [2] worked out at 38.7 °C.

Regarding GGACGACGAAAGTCTTCC (((.(((....))).))), in data set [1], the folding enthalpy is -27.1 kcal/mol. Further, in data set [2], the Tm amounted to 48.9 °C.

Take GGACGAGAAATCGTCC ((((((....)))))): the folding enthalpy in data set [1] is -47 kcal/mol. Also, in data set [2], the Tm stood at 60.2 °C.

Take GGACGCGAAAGCGAGTCC ((((((....)))..))): the folding enthalpy in data set [1] is -21 kcal/mol. The Tm in data set [2] was 55.4 °C.

For the sequence GGACGCGAAAGCGATTCC ((((((....)))..))), in data set [1], the folding enthalpy was -11 kcal/mol. Besides, in data set [2], the Tm was 36.5 °C.

For GGACGCGAAAGCGCATCC ((((((....)))..))), the folding enthalpy in data set [1] was -10.1 kcal/mol. Also, the Tm in data set [2] was 34.5 °C.

As for GGACGCGAAAGCGCCTCC ((((((....)))..))), in data set [1], the folding enthalpy was -11.6 kcal/mol. The Tm in data set [2] came out at 60.2 °C.

Turning to GGACGCGAAAGCGGGTCC ((((((....)))..))), the folding enthalpy in data set [1] was -14 kcal/mol. For the same sequence, the Tm in data set [2] worked out at 54.2 °C.
